In ChEMBL document CHEMBL1649427, “Inactivation of the glycoside hydrolase NagZ attenuates antipseudomonal beta-lactam resistance in Pseudomonas aeruginosa” (Antimicrob Agents Chemother, 2009):
≈ marks a conversion by molar mass, not a printed value.

Columns and labels:
Pseudomonas aeruginosa [1] = test: Antimicrobial activity against ampDDh3 gene-deficient Pseudomonas aeruginosa PAO1 after 18 hrs by broth microdilution method in presence; type: functional; conditions: PAO1, 18 h
Outline: (§1)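 Wells are then inoculated with 100 μl culture and incubated 18 h at 37°C. The MIC is the lowest concentration with no growth. Triplicate determinations.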

Pseudomonas aeruginosa [2] = test: Antimicrobial activity against ampDh2 and ampDh3 gene-deficient Pseudomonas aeruginosa PAO1 after 18 hrs by broth microdilution method in presence of 0.5 mM nagZ inhibitor EtBuPUG; type: functional; conditions: PAO1, 18 h; outline: as §1
Pseudomonas aeruginosa [3] = test: Antimicrobial activity against ampDDh3 gene-deficient Pseudomonas aeruginosa PAO1 after 18 hrs by broth microdilution method in presence of 0.5 mM nagZ inhibitor EtBuPUG; type: functional; conditions: PAO1, 18 h; outline: as §1
Pseudomonas aeruginosa [4] = test: Antimicrobial activity against ampDDh2 and ampDh3 gene-deficient Pseudomonas aeruginosa PAO1 after 18 hrs using […] by agar diffusion method in presence of 0.5 mM nagZ inhibitor EtBuPUG; type: functional
Outline: (§2)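 Cultures grown in Mueller-Hinton broth at 37°C to OD600 ~0.5, pelleted, resuspended in 2 ml broth and streaked on Mueller-Hinton agar. Inhibition zone diameter measured after overnight incubation at 37°C. Triplicate determinations.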

Pseudomonas aeruginosa [5] = test: Antimicrobial activity against Pseudomonas aeruginosa PAO1 after 18 hrs by using 30 ug/disk by agar diffusion method; type: functional; outline: as §2
Pseudomonas aeruginosa [6] = test: Antimicrobial activity against Pseudomonas aeruginosa PAO1 after 18 hrs by broth microdilution method in presence of 0.5 mM nagZ inhibitor EtBuPUG; type: functional; conditions: PAO1, 18 h; outline: as §1
Pseudomonas aeruginosa [7] = test: Ratio of MIC for ampDh3 gene-deficient Pseudomonas aeruginosa PAO1 after 18 hrs by broth microdilution method presence of 0.5 mM nagZ inhibitor EtBuPUG to MIC for ampDh3 gene-deficient Pseudomonas aeruginosa PAO1 in absence of nagZ inhibitor EtBuPUG; type: functional
Outline: (§3)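 Broth microdilution in Mueller-Hinton broth. Serial β-lactam dilutions in 80 μl broth, plus 20 μl EtBuPUG (5 mM stock in H₂O) or 20 μl H₂O, then 100 μl culture grown to OD600 ~0.5. Plates incubated at 37°C for 18 h. MIC read as the antibiotic concentration in wells with no growth, with and without inhibitor. Triplicate.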

Pseudomonas aeruginosa [8] = test: Antimicrobial activity against Pseudomonas aeruginosa PAO1 harboring deltaampD::lox deltaampDh2::lox deltaampDh3::lox deltanagZ::Gm after 18 hrs by Etest; type: functional; conditions: PAO1, 18 h
Outline: (§4)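 Etest strips on Mueller-Hinton agar plates, run per the manufacturer's recommendations; MICs determined in triplicate.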

Pseudomonas aeruginosa [9] = test: Antimicrobial activity against Pseudomonas aeruginosa PAO1 after 18 hrs by broth microdilution method; type: functional; conditions: PAO1, 18 h
Outline: (§5)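 CLSI broth microdilution in cation-adjusted Mueller-Hinton medium with serial β-lactam dilutions. Each well holds 200 μl broth inoculated with ~10⁴ cells from starter cultures at OD600 ~0.5. Plates shaken at 37°C for 18 h. The MIC is read as the lowest antibiotic concentration showing no growth. Triplicate determinations.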

Pseudomonas aeruginosa [10] = test: Ratio of MIC for ampD gene-deficient Pseudomonas aeruginosa PAO1 after 18 hrs by broth microdilution method presence of 0.5 mM nagZ inhibitor EtBuPUG to MIC for […] gene-deficient Pseudomonas aeruginosa PAO1 in absence of nagZ inhibitor EtBuPUG; type: functional; outline: as §3
Pseudomonas aeruginosa [11] = test: Antimicrobial activity against ampDh2 gene-deficient Pseudomonas aeruginosa PAO1 after 18 hrs by broth microdilution method in presence of 0.5 mM nagZ inhibitor EtBuPUG; type: functional; conditions: PAO1, 18 h; outline: as §1
Pseudomonas aeruginosa [12] = test: Antimicrobial activity against ampDDh2 gene-deficient Pseudomonas aeruginosa PAO1 after 18 hrs by broth microdilution method in presence of 0.5 mM nagZ inhibitor EtBuPUG; type: functional; conditions: PAO1, 18 h; outline: as §1
Pseudomonas aeruginosa [13] = test: Antimicrobial activity against Pseudomonas aeruginosa PAO1 harboring deltaampD::lox deltaampDh2::lox delta ampDh3::lox after 18 hrs by Etest; type: functional; conditions: PAO1, 18 h; outline: as §4
Pseudomonas aeruginosa [14] = test: Antimicrobial activity against ampDh2 gene-deficient Pseudomonas aeruginosa PAO1 using 30 ug/disk by agar diffusion method; type: functional; outline: as §2
Pseudomonas aeruginosa [15] = test: Antimicrobial activity against Pseudomonas aeruginosa PAO1 after 18 hrs by using 30 ug/disk by agar diffusion method in presence of 0.5 mM nagZ inhibitor EtBuPUG; type: functional
Outline: (§6)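 Cultures grown in Mueller-Hinton broth at 37°C to OD600 ~0.5, pelleted, resuspended in 2 ml broth and streaked on Mueller-Hinton agar. […] Inhibition zone diameter measured after overnight incubation at 37°C. Triplicate determinations.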

Pseudomonas aeruginosa [16] = test: Antimicrobial activity against ampDDh2 and ampDh3 gene-deficient Pseudomonas aeruginosa PAO1 after 18 hrs by broth microdilution method in presence of 0.5 mM nagZ inhibitor EtBuPUG; type: functional; conditions: PAO1, 18 h; outline: as §1
Pseudomonas aeruginosa [17] = test: Antimicrobial activity against nagZ gene-deficient Pseudomonas aeruginosa PAO1 after 18 hrs by broth microdilution method; type: functional; conditions: PAO1, 18 h; outline: as §5
Pseudomonas aeruginosa [18] = test: Ratio of MIC for Pseudomonas aeruginosa PAO1 harboring deltaampD::lox deltaampDh2::lox deltaampDh3::lox to MIC for Pseudomonas aeruginosa PAO1 harboring deltaampD::lox deltaampDh2::lox deltaampDh3::lox deltanagZ::Gm
Pseudomonas aeruginosa [19] = test: Antimicrobial activity against ampDh2 gene-deficient Pseudomonas aeruginosa PAO1 after 18 hrs by broth microdilution method in absence of EtBuPUG; conditions: PAO1, 18 h
Pseudomonas aeruginosa [20] = test: Ratio of MIC for ampDh2 gene-deficient Pseudomonas aeruginosa PAO1 after 18 hrs by broth microdilution method in presence of 0.5 mM nagZ inhibitor EtBuPUG to MIC for ampDh2 gene-deficient Pseudomonas aeruginosa PAO1 in absence of nagZ inhibitor EtBuPUG; type: functional; outline: as §3
Pseudomonas aeruginosa [21] = test: Antimicrobial activity against ampD gene-deficient Pseudomonas aeruginosa PAO1 after 18 hrs by broth microdilution method in presence of 0.5 mM nagZ inhibitor EtBuPUG; type: functional; conditions: PAO1, 18 h; outline: as §1
Pseudomonas aeruginosa [22] = test: Antimicrobial activity against Pseudomonas aeruginosa PAO1 harboring deltaampD::lox deltaampDh2::lox delta ampDh3::lox and wild type nagZ gene after 18 hrs by Etest; type: functional; conditions: PAO1, 18 h
Outline: (§7)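 Etest strips on Mueller-Hinton agar supplemented with 75 μg/ml tetracycline to maintain the vector or complementation plasmid, run per the manufacturer's recommendations; triplicate determinations.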

Pseudomonas aeruginosa [23] = test: Antimicrobial activity against ampDh3 gene-deficient Pseudomonas aeruginosa PAO1 after 18 hrs by broth microdilution method in presence of 0.5 mM nagZ inhibitor EtBuPUG; type: functional; conditions: PAO1, 18 h; outline: as §1
Pseudomonas aeruginosa [24] = test: Antimicrobial activity against Pseudomonas aeruginosa PAO1 harboring deltaampD::lox deltaampDh2::lox delta ampDh3::lox and plasmid pUCP27 after 18 hrs by Etest; type: functional; conditions: PAO1, 18 h; outline: as §7
Pseudomonas aeruginosa [25] = test: Antimicrobial activity against ampDDh2 and ampDh3 gene-deficient Pseudomonas aeruginosa PAO1 after 18 hrs using […] by agar diffusion method; type: functional; outline: as §6
Pseudomonas aeruginosa [26] = test: Antimicrobial activity against ampDh2 gene-deficient Pseudomonas aeruginosa PAO1 using 30 ug/disk by agar diffusion method in presence of 0.5 mM nagZ inhibitor EtBuPUG; type: functional; outline: as §6
Pseudomonas aeruginosa [27] = test: Antimicrobial activity against ampD gene-deficient Pseudomonas aeruginosa PAO1 after 18 hrs by broth microdilution method in absence of EtBuPUG; conditions: PAO1, 18 h
Pseudomonas aeruginosa [28] = test: Antimicrobial activity against ampDDh2 gene-deficient Pseudomonas aeruginosa PAO1 after 18 hrs by broth microdilution method in presence; type: functional; conditions: PAO1, 18 h; outline: as §1
Pseudomonas aeruginosa [29] = test: Antimicrobial activity against ampDh3 gene-deficient Pseudomonas aeruginosa PAO1 after 18 hrs by broth microdilution method in presence; type: functional; conditions: PAO1, 18 h; outline: as §1
Pseudomonas aeruginosa [30] = test: Antimicrobial activity against ampDh2 and ampDh3 gene-deficient Pseudomonas aeruginosa PAO1 after 18 hrs by broth microdilution method; type: functional; conditions: PAO1, 18 h; outline: as §1

CC(C)(O/N=C(\C(=O)N[C@@H]1C(=O)N2C(C(=O)[O-])=C(C[n+]3ccccc3)CS[C@H]12)c1csc(N)n1)C(=O)O [CEFTAZIDIME]
MIC (Pseudomonas aeruginosa [1]): 48 µg/mL (≈ 87.8 µM) | MIC (Pseudomonas aeruginosa [2]): 0.75 µg/mL | MIC (Pseudomonas aeruginosa [3]): 48 µg/mL | inhibition zone (IZ) (Pseudomonas aeruginosa [4]): 9.5 mm | inhibition zone (IZ) (Pseudomonas aeruginosa [5]): 11.4 mm | MIC (Pseudomonas aeruginosa [6]): 0.5 µg/mL | Ratio (Pseudomonas aeruginosa [7]): 2 | MIC (Pseudomonas aeruginosa [8]): 12 µg/mL (≈ 22 µM) | MIC (Pseudomonas aeruginosa [9]): 1 µg/mL (≈ 1.83 µM) | Ratio (Pseudomonas aeruginosa [10]): 2 | MIC (Pseudomonas aeruginosa [11]): 0.19 µg/mL | MIC (Pseudomonas aeruginosa [12]): 6 µg/mL | MIC (Pseudomonas aeruginosa [13]): 48 µg/mL (≈ 87.8 µM) | inhibition zone (IZ) (Pseudomonas aeruginosa [14]): 10.1 mm | inhibition zone (IZ) (Pseudomonas aeruginosa [15]): 13.1 mm | MIC (Pseudomonas aeruginosa [16]): 48 µg/mL | MIC (Pseudomonas aeruginosa [17]): 0.5 µg/mL (≈ 0.915 µM) | Ratio (Pseudomonas aeruginosa [18]): 4 | MIC (Pseudomonas aeruginosa [19]): 0.75 µg/mL (≈ 1.37 µM) | Ratio (Pseudomonas aeruginosa [20]): 4 | MIC (Pseudomonas aeruginosa [21]): 4 µg/mL | MIC (Pseudomonas aeruginosa [22]): 48 µg/mL (≈ 87.8 µM) | MIC (Pseudomonas aeruginosa [23]): 0.5 µg/mL | MIC (Pseudomonas aeruginosa [24]): 12 µg/mL (≈ 22 µM) | inhibition zone (IZ) (Pseudomonas aeruginosa [25]): 9.2 mm | inhibition zone (IZ) (Pseudomonas aeruginosa [26]): 12.3 mm | MIC (Pseudomonas aeruginosa [27]): 8 µg/mL (≈ 14.6 µM) | MIC (Pseudomonas aeruginosa [28]): 12 µg/mL (≈ 22 µM) | MIC (Pseudomonas aeruginosa [29]): 1 µg/mL (≈ 1.83 µM) | MIC (Pseudomonas aeruginosa [30]): 0.75 µg/mL (≈ 1.37 µM)
